From ChEMBL document CHEMBL4145462, “Nitrogen-containing ecdysteroid derivatives vs. multi-drug resistance in cancer: Preparation and antitumor activity of oximes, oxime ethers and a lactam” (Eur J Med Chem, 2018)

What was measured:
[1] = Synergistic cytotoxicity against mouse L5178 cells assessed as combination index at ED50 using 37.5:1 test compound to doxorubicin ratio after 48 hrs by MTT-based checkerboard microplate method; assay type: functional
Procedure, shortened: (§1)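 Checkerboard microplate combinations of compound with doxorubicin at constant molar ratios. 5 × 10^4 cells/well in McCoy's 5A, 48 h at 37°C, 5% CO2. MTT added to 0.5 mg/mL final for 4 h, SDS/HCl overnight, OD read at 540 and 630 nm. Combination indices derived per ratio for 50%, 75% and 90% growth inhibition by median-effect analysis.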

[2] = Synergistic cytotoxicity against mouse L5178 cells assessed as combination index at ED90 using 600:1 test compound to doxorubicin ratio after 48 hrs by MTT-based checkerboard microplate method; assay type: functional; procedure, shortened: as §1
[3] = Synergistic cytotoxicity against mouse L5178 cells assessed as combination index at ED75 using 75:1 test compound to doxorubicin ratio after 48 hrs by MTT-based checkerboard microplate method; assay type: functional; procedure, shortened: as §1
HeLa = assay: Antiproliferative activity against human HeLa cells after 72 hrs by MTT assay; assay type: functional, cell-based
Procedure, shortened: (§2)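 Cells grown in MEM with 10% FCS, 1% non-essential amino acids and 1% penicillin-streptomycin. Seeded at 5000 cells/well, exposed to 0.1–30.0 µM compound for 72 h. MTT (5 mg/ml solution) was then added for 4 h, formazan dissolved in DMSO, and absorbance read at 545 nm. Cisplatin served as positive control. IC50 came from sigmoidal dose–response fits (log inhibitor vs normalized response, variable slope).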

[4] = Synergistic cytotoxicity against mouse L5178 cells assessed as combination index at ED90 using 150:1 test compound to doxorubicin ratio after 48 hrs by MTT-based checkerboard microplate method; assay type: functional; procedure, shortened: as §1
MDA-MB-231 = assay: Antiproliferative activity against human MDA-MB-231 cells after 72 hrs by MTT assay; assay type: functional, cell-based; settings: MDA-MB-231, 72 h; procedure, shortened: as §2
[5] = Synergistic cytotoxicity against mouse L5178 cells expressing human ABCB1 assessed as combination index at ED75 using 15:1 test compound to doxorubicin ratio after 48 hrs by MTT-based checkerboard microplate method; assay type: functional; procedure, shortened: as §1
MCF7 = assay: Antiproliferative activity against human MCF7 cells after 72 hrs by MTT assay; assay type: functional, cell-based; settings: MCF7, 72 h; procedure, shortened: as §2
[6] = Synergistic cytotoxicity against mouse L5178 cells expressing human ABCB1 assessed as combination index at ED50 using 7.5:1 test compound to doxorubicin ratio after 48 hrs by MTT-based checkerboard microplate method; assay type: functional; procedure, shortened: as §1
[7] = Synergistic cytotoxicity against mouse L5178 cells assessed as combination index at ED75 using 37.5:1 test compound to doxorubicin ratio after 48 hrs by MTT-based checkerboard microplate method; assay type: functional; procedure, shortened: as §1
[8] = Synergistic cytotoxicity against mouse L5178 cells assessed as combination index at ED50 using 75:1 test compound to doxorubicin ratio after 48 hrs by MTT-based checkerboard microplate method; assay type: functional; procedure, shortened: as §1
[9] = Synergistic cytotoxicity against mouse L5178 cells assessed as combination index at ED75 using 300:1 test compound to doxorubicin ratio after 48 hrs by MTT-based checkerboard microplate method; assay type: functional; procedure, shortened: as §1
[10] = Synergistic cytotoxicity against mouse L5178 cells expressing human ABCB1 assessed as combination index at ED75 using 3.75:1 test compound to doxorubicin ratio after 48 hrs by MTT-based checkerboard microplate method; assay type: functional; procedure, shortened: as §1
SiHa = assay: Antiproliferative activity against human SiHa cells after 72 hrs by MTT assay; assay type: functional, cell-based; procedure, shortened: as §2
[11] = Synergistic cytotoxicity against mouse L5178 cells expressing human ABCB1 assessed as combination index at ED90 using 7.5:1 test compound to doxorubicin ratio after 48 hrs by MTT-based checkerboard microplate method; assay type: functional; procedure, shortened: as §1
[12] = Synergistic cytotoxicity against mouse L5178 cells expressing human ABCB1 assessed as combination index at ED90 using 15:1 test compound to doxorubicin ratio after 48 hrs by MTT-based checkerboard microplate method; assay type: functional; procedure, shortened: as §1
[13] = Synergistic cytotoxicity against mouse L5178 cells expressing human ABCB1 assessed as combination index at ED90 using 30:1 test compound to doxorubicin ratio after 48 hrs by MTT-based checkerboard microplate method; assay type: functional; procedure, shortened: as §1
[14] = Synergistic cytotoxicity against mouse L5178 cells assessed as combination index at ED50 using 150:1 test compound to doxorubicin ratio after 48 hrs by MTT-based checkerboard microplate method; assay type: functional; procedure, shortened: as §1
[15] = Synergistic cytotoxicity against mouse L5178 cells expressing human ABCB1 assessed as combination index at ED75 using 30:1 test compound to doxorubicin ratio after 48 hrs by MTT-based checkerboard microplate method; assay type: functional; procedure, shortened: as §1
ABCB1 (P-glycoprotein) [16] = biological target: T1, ABCB1 (P-glycoprotein) (Homo sapiens, UniProt P08183); assay: Inhibition of human ABCB1 expressed in mouse L5178 cells assessed as increase in rhodamine-123 accumulation at 2 uM after 10 mins by flow cytometric analysis relative to control; assay type: cell-based; settings: mouse L5178 cells expressing human ABCB1, probe rhodamine-123
T1 sequence (P08183 whole entry): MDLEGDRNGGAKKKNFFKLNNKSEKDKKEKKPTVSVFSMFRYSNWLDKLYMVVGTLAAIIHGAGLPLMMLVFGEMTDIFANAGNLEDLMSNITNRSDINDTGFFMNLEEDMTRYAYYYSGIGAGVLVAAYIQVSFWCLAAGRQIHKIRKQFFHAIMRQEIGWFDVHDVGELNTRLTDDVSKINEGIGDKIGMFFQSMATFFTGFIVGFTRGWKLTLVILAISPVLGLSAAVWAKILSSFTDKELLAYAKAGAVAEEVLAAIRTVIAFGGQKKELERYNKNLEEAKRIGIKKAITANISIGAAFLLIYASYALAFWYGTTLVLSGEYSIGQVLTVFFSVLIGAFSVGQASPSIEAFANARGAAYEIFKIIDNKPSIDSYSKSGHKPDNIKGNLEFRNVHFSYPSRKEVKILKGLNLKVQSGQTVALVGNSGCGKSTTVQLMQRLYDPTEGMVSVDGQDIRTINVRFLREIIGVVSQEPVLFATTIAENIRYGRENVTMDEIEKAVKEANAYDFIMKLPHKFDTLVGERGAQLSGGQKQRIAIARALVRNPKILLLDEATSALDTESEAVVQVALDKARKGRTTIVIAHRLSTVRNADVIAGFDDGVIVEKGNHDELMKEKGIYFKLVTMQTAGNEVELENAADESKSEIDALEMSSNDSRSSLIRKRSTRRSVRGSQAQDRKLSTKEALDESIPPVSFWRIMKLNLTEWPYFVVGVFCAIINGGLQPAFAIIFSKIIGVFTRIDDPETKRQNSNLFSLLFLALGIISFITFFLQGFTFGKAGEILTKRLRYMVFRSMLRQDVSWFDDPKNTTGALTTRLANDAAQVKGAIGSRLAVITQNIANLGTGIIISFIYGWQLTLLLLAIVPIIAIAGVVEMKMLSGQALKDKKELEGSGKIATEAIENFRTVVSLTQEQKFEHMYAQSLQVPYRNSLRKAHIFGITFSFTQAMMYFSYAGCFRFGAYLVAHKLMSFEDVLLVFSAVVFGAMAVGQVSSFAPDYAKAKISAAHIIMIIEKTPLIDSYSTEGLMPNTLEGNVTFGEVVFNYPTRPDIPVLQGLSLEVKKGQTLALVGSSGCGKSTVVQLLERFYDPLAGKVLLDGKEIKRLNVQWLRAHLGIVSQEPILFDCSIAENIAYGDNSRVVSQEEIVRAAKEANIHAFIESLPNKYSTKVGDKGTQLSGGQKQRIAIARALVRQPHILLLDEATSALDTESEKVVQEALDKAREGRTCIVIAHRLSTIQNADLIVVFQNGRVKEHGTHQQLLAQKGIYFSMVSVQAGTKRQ
Procedure, shortened: (§3)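 Cells at 2 × 10^6/mL were preincubated 10 min with compound. Rhodamine 123 then added to 5.2 µM final, 20 min at 37 °C. Cells washed twice in PBS, resuspended and read by flow cytometry. Percent inhibition was scaled between MDR-cell accumulation (0%) and parental L5178 accumulation (100%). Controls: 100 nM tariquidar (positive) and 2% DMSO (negative).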

[17] = Synergistic cytotoxicity against mouse L5178 cells assessed as combination index at ED75 using 600:1 test compound to doxorubicin ratio after 48 hrs by MTT-based checkerboard microplate method; assay type: functional; procedure, shortened: as §1
[18] = Synergistic cytotoxicity against mouse L5178 cells expressing human ABCB1 assessed as combination index at ED75 using 7.5:1 test compound to doxorubicin ratio after 48 hrs by MTT-based checkerboard microplate method; assay type: functional; procedure, shortened: as §1
[19] = Synergistic cytotoxicity against mouse L5178 cells assessed as combination index at ED50 using 600:1 test compound to doxorubicin ratio after 48 hrs by MTT-based checkerboard microplate method; assay type: functional; procedure, shortened: as §1
[20] = Synergistic cytotoxicity against mouse L5178 cells expressing human ABCB1 assessed as combination index at ED50 using 3.75:1 test compound to doxorubicin ratio after 48 hrs by MTT-based checkerboard microplate method; assay type: functional; procedure, shortened: as §1
[21] = Synergistic cytotoxicity against mouse L5178 cells expressing human ABCB1 assessed as combination index at ED50 using 15:1 test compound to doxorubicin ratio after 48 hrs by MTT-based checkerboard microplate method; assay type: functional; procedure, shortened: as §1
ABCB1 (P-glycoprotein) [22] = biological target: T1, ABCB1 (P-glycoprotein); assay: Inhibition of human ABCB1 expressed in mouse L5178 cells assessed as increase in rhodamine-123 accumulation at 20 uM after 10 mins by flow cytometric analysis relative to control; assay type: cell-based; settings: mouse L5178 cells expressing human ABCB1, probe rhodamine-123; procedure, shortened: as §3
[23] = Synergistic cytotoxicity against mouse L5178 cells expressing human ABCB1 assessed as combination index at ED90 using 60:1 test compound to doxorubicin ratio after 48 hrs by MTT-based checkerboard microplate method; assay type: functional; procedure, shortened: as §1
[24] = Synergistic cytotoxicity against mouse L5178 cells expressing human ABCB1 assessed as combination index at ED75 using 60:1 test compound to doxorubicin ratio after 48 hrs by MTT-based checkerboard microplate method; assay type: functional; procedure, shortened: as §1
[25] = Synergistic cytotoxicity against mouse L5178 cells expressing human ABCB1 assessed as combination index at ED50 using 60:1 test compound to doxorubicin ratio after 48 hrs by MTT-based checkerboard microplate method; assay type: functional; procedure, shortened: as §1

Compound	IC50 (HeLa) [µM]	IC50 (MDA-MB-231) [µM]	IC50 (MCF7) [µM]	inhibition at 10 min, 2 µM (ABCB1 (P-glycoprotein) [16]) [%]	CI [1]	CI [3]	CI [4]	CI [5]	CI [6]	CI [7]	CI [8]	CI [9]	CI [10]	IC50 (SiHa) [µM]	CI [11]	CI [12]	CI [13]	CI [14]	CI [15]	CI [18]	other results
CCO/N=C1/C=C2[C@H](CC[C@]3(C)[C@@H]([C@@]4(C)OC(C)(C)O[C@@H]4CCC(C)(C)O)CC[C@@]23O)[C@@]2(C)C[C@@H]3OC(C)(C)O[C@@H]3C[C@@H]12	29.1	25.1	13.1	19	0.63	0.58	0.73	0.17	0.19	0.52	0.58	0.88	0.16	> 30	0.17	0.19	0.26	0.18	0.23	0.16	CI [2]: 0.94; CI [17]: 0.83; CI [19]: 0.75; CI [20]: 0.27; CI [21]: 0.62; inhibition at 10 min, 20 µM (ABCB1 (P-glycoprotein) [22]): 75%
CO/N=C1/C=C2C3=CC[C@H]([C@@]4(C)OC(C)(C)O[C@@H]4CCC(C)(C)O)[C@@]3(C)CC[C@@H]2[C@@]2(C)C[C@@H]3OC(C)(C)O[C@@H]3C[C@@H]12	15.4	26	18	33.4	0.77	0.5	0.64	0.17	0.17	0.47	0.69	0.83	0.17	> 30	0.15	0.16	0.24	0.18	0.22	0.16	CI [2]: 1.3; CI [23]: 0.36; CI [24]: 0.34; CI [17]: 1.2; CI [19]: 1.14; CI [20]: 0.2; CI [21]: 0.75; CI [25]: 0.33; inhibition at 10 min, 20 µM (ABCB1 (P-glycoprotein) [22]): 106%
CC(C)(O)CC[C@H]1OC(C)(C)O[C@]1(C)[C@H]1CC=C2C3=C/C(=N/OC(C)(C)C)[C@@H]4C[C@H]5OC(C)(C)O[C@H]5C[C@]4(C)[C@H]3CC[C@@]21C	20.7	15.7	17.3	59	0.53	0.67	0.79	0.32	0.34	0.59	0.82	1.06	0.29	8.14	0.23	0.33	0.31	0.34	0.32	0.26	CI [2]: 0.94; CI [23]: 0.53; CI [24]: 0.5; CI [17]: 0.91; CI [19]: 0.88; CI [20]: 0.42; CI [21]: 0.5; CI [25]: 0.47; inhibition at 10 min, 20 µM (ABCB1 (P-glycoprotein) [22]): 78.8%

Continued, in another order:

IC50 (HeLa) [µM]	IC50 (MDA-MB-231) [µM]	IC50 (MCF7) [µM]	inhibition at 10 min, 2 µM (ABCB1 (P-glycoprotein) [16]) [%]	Compound	CI [1]	CI [3]	CI [4]	CI [5]	CI [6]	CI [7]	CI [8]	CI [9]	CI [10]	IC50 (SiHa) [µM]	CI [11]	CI [12]	CI [13]	CI [14]	CI [15]	CI [18]	other results
> 30	29.4	24.2	61.1	C=CCO/N=C1/C=C2C3=CC[C@H]([C@@]4(C)OC(C)(C)O[C@@H]4CCC(C)(C)O)[C@@]3(C)CC[C@@H]2[C@@]2(C)C[C@@H]3OC(C)(C)O[C@@H]3C[C@@H]12	0.46	0.5	0.8	0.22	0.22	0.47	0.58	0.88	0.15	> 30	0.15	0.22	0.34	0.24	0.32	0.17	CI [2]: 1.12; CI [23]: 0.39; CI [24]: 0.39; CI [17]: 0.99; CI [19]: 0.88; CI [20]: 0.25; CI [21]: 0.5; CI [25]: 0.41; inhibition at 10 min, 20 µM (ABCB1 (P-glycoprotein) [22]): 103%
17.6	26.9	17.2	24.2	C=CCO/N=C1/C=C2[C@H](CC[C@]3(C)[C@@H]([C@@]4(C)OC(C)(C)O[C@@H]4CCC(C)(C)O)CC[C@@]23O)[C@@]2(C)C[C@@H]3OC(C)(C)O[C@@H]3C[C@@H]12	1.08	0.83	1.31	0.16	0.2	1.11	0.7	1.18	0.19	> 30	0.19	0.17	0.25	0.17	0.22	0.19	CI [23]: 0.35; CI [24]: 0.32; CI [20]: 0.23; CI [21]: 0.17; CI [25]: 0.31; inhibition at 10 min, 20 µM (ABCB1 (P-glycoprotein) [22]): 81.8%
30	26	19.6	56.4	CCO/N=C1/C=C2C3=CC[C@H]([C@@]4(C)OC(C)(C)O[C@@H]4CCC(C)(C)O)[C@@]3(C)CC[C@@H]2[C@@]2(C)C[C@@H]3OC(C)(C)O[C@@H]3C[C@@H]12	0.72	0.5	0.56	0.18	0.21	0.66	0.49	0.66	0.14	> 30	0.11	0.18	0.2	0.21	0.2	0.14	CI [2]: 1; CI [23]: 0.37; CI [24]: 0.36; CI [17]: 1.1; CI [19]: 1.21; CI [20]: 0.25; CI [21]: 0.42; CI [25]: 0.36; inhibition at 10 min, 20 µM (ABCB1 (P-glycoprotein) [22]): 108%
